{"source": "ChEMBL document CHEMBL4190389", "about": "“Synthesis and activity of di- or trisubstituted N-(phenoxyalkyl)- or N-{2-[2-(phenoxy)ethoxy]ethyl}piperazine derivatives on the central nervous system” (Bioorg Med Chem Lett, 2018)", "key": {"[1]": {"molecular_target": "T1, 5-hydroxytryptamine receptor 1A (Homo sapiens, UniProt P08908)", "T1 sequence (P08908 whole entry)": "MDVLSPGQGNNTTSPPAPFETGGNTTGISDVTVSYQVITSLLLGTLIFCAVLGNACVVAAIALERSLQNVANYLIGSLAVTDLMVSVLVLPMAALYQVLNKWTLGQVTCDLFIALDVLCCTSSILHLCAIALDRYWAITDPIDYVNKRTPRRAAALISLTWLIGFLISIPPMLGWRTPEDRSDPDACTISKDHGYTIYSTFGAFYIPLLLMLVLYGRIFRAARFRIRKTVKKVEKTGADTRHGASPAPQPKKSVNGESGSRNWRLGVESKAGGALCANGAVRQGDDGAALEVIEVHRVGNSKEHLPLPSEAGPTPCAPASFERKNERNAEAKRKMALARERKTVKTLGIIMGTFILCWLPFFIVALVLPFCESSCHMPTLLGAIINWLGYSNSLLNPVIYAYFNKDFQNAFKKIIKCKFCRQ", "assay": "Displacement of [3H]8-OH-DPAT from recombinant human 5-HT1A receptor expressed in HEK293 cell membranes after 60 mins by liquid scintillation counting method"}, "[2]": {"molecular_target": "T2, 5-hydroxytryptamine receptor 2A (Homo sapiens, UniProt P28223)", "T2 sequence (P28223 whole entry)": "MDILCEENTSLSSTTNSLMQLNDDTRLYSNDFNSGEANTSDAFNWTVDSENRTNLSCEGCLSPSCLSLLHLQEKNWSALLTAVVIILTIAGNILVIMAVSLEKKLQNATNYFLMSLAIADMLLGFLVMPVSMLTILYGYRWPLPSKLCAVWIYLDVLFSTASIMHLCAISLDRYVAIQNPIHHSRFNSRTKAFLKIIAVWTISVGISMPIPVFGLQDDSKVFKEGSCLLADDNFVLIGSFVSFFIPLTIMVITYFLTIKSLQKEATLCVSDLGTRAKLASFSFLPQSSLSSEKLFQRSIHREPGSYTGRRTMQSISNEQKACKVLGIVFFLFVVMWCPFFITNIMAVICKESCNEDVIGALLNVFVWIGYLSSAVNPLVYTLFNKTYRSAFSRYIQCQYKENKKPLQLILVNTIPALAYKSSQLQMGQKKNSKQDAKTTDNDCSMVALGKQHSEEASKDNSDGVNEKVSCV", "assay": "biochemical", "type": "cell-based, HEK293"}, "[3]": {"molecular_target": "5-hydroxytryptamine receptor 6 (Homo sapiens, UniProt P50406)", "sequence (P50406 whole entry)": "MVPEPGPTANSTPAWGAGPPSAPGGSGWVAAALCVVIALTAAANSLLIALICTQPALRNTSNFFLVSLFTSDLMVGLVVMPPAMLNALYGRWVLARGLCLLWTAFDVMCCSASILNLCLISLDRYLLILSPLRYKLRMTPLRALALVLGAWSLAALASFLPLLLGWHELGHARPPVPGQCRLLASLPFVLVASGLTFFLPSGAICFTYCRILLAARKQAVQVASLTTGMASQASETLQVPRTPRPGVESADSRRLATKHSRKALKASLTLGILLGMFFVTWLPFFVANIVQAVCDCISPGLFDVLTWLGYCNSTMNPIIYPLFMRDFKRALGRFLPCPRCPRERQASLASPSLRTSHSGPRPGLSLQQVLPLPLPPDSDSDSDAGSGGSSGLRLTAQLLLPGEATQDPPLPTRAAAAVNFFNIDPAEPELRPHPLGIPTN", "assay": "Displacement of [3H]LSD from recombinant human 5-HT6 receptor expressed in CHO cells cell membranes after 60 mins by liquid scintillation counting method"}, "[4]": {"molecular_target": "T3, 5-hydroxytryptamine receptor 7 (Homo sapiens, UniProt P34969)", "T3 sequence (P34969 whole entry)": "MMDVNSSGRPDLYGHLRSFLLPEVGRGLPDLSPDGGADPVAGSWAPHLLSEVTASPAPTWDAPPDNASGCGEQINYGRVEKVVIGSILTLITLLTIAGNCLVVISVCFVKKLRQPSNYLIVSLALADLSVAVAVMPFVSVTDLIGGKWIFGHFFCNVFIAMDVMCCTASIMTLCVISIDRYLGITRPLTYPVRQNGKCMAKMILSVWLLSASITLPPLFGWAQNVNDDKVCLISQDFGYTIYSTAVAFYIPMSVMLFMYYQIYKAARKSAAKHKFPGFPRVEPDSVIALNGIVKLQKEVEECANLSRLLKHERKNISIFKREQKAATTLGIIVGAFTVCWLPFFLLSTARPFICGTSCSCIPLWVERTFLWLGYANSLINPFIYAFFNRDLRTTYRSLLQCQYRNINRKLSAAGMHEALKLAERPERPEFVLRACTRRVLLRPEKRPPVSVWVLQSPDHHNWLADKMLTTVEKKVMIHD", "assay": "biochemical", "type": "cell-based, CHO"}, "[5]": {"molecular_target": "T4, D(2) dopamine receptor (Homo sapiens, UniProt P14416)", "T4 sequence (P14416 whole entry)": "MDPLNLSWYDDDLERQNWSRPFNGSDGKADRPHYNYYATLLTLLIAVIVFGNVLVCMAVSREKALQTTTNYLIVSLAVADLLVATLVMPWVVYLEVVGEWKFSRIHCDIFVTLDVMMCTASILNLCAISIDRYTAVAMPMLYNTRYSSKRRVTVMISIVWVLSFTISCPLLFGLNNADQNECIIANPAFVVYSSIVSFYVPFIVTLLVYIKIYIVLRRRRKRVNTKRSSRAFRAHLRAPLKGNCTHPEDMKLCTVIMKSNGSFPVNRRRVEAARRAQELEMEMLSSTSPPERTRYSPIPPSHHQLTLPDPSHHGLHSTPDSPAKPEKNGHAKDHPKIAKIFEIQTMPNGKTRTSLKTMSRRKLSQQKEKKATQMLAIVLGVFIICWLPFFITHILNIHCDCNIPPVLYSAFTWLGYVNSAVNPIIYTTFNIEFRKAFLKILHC", "assay": "Displacement of [3H]methylspiperonee from recombinant human D2 receptor expressed in HEK293 cells cell membranes after 60 mins by liquid scintillation counting method"}, "[6]": {"molecular_target": "T5, Alpha-1A adrenergic receptor (Homo sapiens, UniProt P35348)", "T5 sequence (P35348 whole entry)": "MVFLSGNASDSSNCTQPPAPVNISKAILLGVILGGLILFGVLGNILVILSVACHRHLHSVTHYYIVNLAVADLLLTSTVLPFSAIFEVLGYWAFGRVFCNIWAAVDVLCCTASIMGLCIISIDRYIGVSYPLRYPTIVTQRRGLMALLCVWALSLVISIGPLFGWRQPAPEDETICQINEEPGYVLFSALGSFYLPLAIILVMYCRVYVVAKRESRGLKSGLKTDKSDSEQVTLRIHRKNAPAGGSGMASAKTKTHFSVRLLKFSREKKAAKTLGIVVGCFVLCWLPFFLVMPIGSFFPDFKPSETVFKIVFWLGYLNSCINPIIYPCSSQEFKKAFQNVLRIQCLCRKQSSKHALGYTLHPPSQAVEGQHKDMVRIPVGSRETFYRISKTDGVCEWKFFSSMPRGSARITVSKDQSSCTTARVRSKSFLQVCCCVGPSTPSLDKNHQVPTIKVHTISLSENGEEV", "assay": "Displacement of [3H]prazosin from recombinant human alpha1 adrenoceptor expressed in CHO cell membranes after 30 mins by liquid scintillation counting method"}, "[7]": {"molecular_target": "T6, 5-hydroxytryptamine receptor 1A (Homo sapiens) (UniProt P08908)", "T6 sequence (whole entry)": "T1 sequence (P08908 whole entry)", "assay": "Agonist activity at human 5-HT1A receptor expressed in CHO-K1 cells co-expressing Galpha16 assessed as increase in calcium mobilization measured for 30 secs by aequorin-derived luminescence assay relative to serotonin", "type": "functional, cell-based"}, "[8]": {"molecular_target": "T6, 5-hydroxytryptamine receptor 1A (Homo sapiens)", "assay": "Antagonist activity at human 5-HT1A receptor expressed in CHO-K1 cells co-expressing Galpha16 assessed as decrease in serotonin-induced calcium mobilization preincubated for 25 mins followed by serotonin challenge measured for 30 secs by aequorin-derived luminescence assay relative to control", "type": "functional, cell-based"}, "[9]": {"molecular_target": "T6, 5-hydroxytryptamine receptor 1A (Homo sapiens)", "assay": "(§1) Antagonist activity at human 5-HT1A receptor expressed in CHO-K1 cells co-expressing Galpha16 assessed as decrease in serotonin calcium mobilization preincubated for 25 mins followed by serotonin challenge measured for 30 secs by aequorin-derived luminescence assay", "type": "functional, cell-based"}, "[10]": {"molecular_target": "T1, 5-hydroxytryptamine receptor 1A", "assay": "as §1", "type": "functional, cell-based"}, "[11]": {"molecular_target": "T2, 5-hydroxytryptamine receptor 2A", "assay": "Antagonist activity at human 5-HT2A receptor expressed in CHO-K1 cells co-expressing Galpha16 assessed as decrease in serotonin calcium mobilization preincubated for 30 mins followed by serotonin challenge measured for 30 secs by aequorin-derived luminescence assay", "type": "functional, cell-based"}, "[12]": {"molecular_target": "T3, 5-hydroxytryptamine receptor 7", "assay": "Agonist activity at human 5-HT7 receptor expressed in CHO-K1 cells assessed as increase in serotonin-induced cAMP level after 1 hr by TR-FRET assay relative to serotonin", "type": "functional, cell-based"}, "[13]": {"molecular_target": "T3, 5-hydroxytryptamine receptor 7", "assay": "Antagonist activity at human 5-HT7 receptor expressed in CHO-K1 cells assessed as decrease in serotonin-induced cAMP level after 1 hr by TR-FRET assay relative to control", "type": "functional, cell-based"}, "[14]": {"molecular_target": "T3, 5-hydroxytryptamine receptor 7", "assay": "Antagonist activity at human 5-HT7 receptor expressed in CHO-K1 cells assessed as decrease in serotonin-induced cAMP level after 1 hr by TR-FRET assay", "type": "functional, cell-based"}, "[15]": {"molecular_target": "T4, D(2) dopamine receptor", "assay": "Agonist activity at human D2 receptor expressed in CHO-K1 cells co-expressing Galphaqi5 assessed as increase apomorphine-induced calcium mobilization measured for 30 secs by aequorin-derived luminescence assay relative to apomorphine", "type": "functional, cell-based"}, "[16]": {"molecular_target": "T4, D(2) dopamine receptor", "assay": "Agonist activity at human D2 receptor expressed in CHO-K1 cells co-expressing Galphaqi5 assessed as increase in calcium mobilization measured for 30 secs by aequorin-derived luminescence assay", "type": "functional, cell-based"}, "[17]": {"test_system": "Mus musculus", "assay": "Antidepressant-like activity in Albino Swiss CD-1 mouse assessed as immobility time at 5 mg/kg, ip administered 30 mins prior to test measured for last 4 mins of 6 mins observation by forced swim test (reference value: 153.9 to 201.9 secs)", "type": "functional"}, "[18]": {"test_system": "Mus musculus", "assay": "Antidepressant-like activity in Albino Swiss CD-1 mouse assessed as immobility time at 10 mg/kg, ip administered 30 mins prior to test measured for last 4 mins of 6 mins observation by forced swim test (reference value: 153.9 to 201.9 secs)", "type": "functional"}, "[19]": {"test_system": "Mus musculus", "assay": "Antidepressant-like activity in Albino Swiss CD-1 mouse assessed as immobility time at 20 mg/kg, ip administered 30 mins prior to test measured for last 4 mins of 6 mins observation by forced swim test (reference value: 153.9 to 201.9 secs)", "type": "functional"}, "[20]": {"test_system": "Mus musculus", "assay": "Anxiolytic-like activity in Albino Swiss CD-1 mouse assessed as increase in number of punished crossings at 5 to 10 mg/kg, ip administered for 30 mins prior to test measured for 1 min by four-plate test", "type": "functional, organism-based", "procedure,_shortened": "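Four-plate test in mice, i.p., 30 min before test; vehicle 0.9% NaCl; doses 1.25–10 mg/kg; number of punished crossings counted; mean ± SEM, n = 8–10 mice per group; ANOVA F statistics.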"}, "[21]": {"test_system": "Mus musculus", "assay": "Toxicity in Albino Swiss CD-1 mouse assessed as effect on locomotory activity at 5 to 10 mg/kg, ip administered for 30 mins prior to test measured for 1 min", "type": "organism-based", "settings": "in vivo", "procedure,_shortened": "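Mice dosed i.p. 30 min before test; vehicle groups received 0.9% NaCl. Spontaneous locomotion scored as number of crossings during a 1-min session. Each dose compared with its own vehicle group by Student t-test; mean ± SEM, n = 8–10 mice per group.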"}, "[22]": {"molecular_target": "T7, Adrenergic receptor alpha-1 (Rattus norvegicus, UniProt P15823+P23944+P43140)", "T7 sequence (P15823 whole entry)": "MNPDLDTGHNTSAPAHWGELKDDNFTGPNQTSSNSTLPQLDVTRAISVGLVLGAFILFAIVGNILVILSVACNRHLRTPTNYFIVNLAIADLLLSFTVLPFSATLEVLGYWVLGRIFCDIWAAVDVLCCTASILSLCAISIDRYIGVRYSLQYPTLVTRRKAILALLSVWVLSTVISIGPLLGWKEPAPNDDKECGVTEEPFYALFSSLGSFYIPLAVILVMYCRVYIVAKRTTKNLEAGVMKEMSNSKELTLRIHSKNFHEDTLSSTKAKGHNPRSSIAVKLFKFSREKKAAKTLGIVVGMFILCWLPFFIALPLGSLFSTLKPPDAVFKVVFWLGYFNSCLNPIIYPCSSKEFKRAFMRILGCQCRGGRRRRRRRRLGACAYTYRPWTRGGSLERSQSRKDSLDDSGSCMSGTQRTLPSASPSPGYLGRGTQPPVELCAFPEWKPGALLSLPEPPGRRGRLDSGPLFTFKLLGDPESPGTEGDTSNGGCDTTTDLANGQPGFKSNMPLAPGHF", "T7 sequence (P23944 whole entry)": "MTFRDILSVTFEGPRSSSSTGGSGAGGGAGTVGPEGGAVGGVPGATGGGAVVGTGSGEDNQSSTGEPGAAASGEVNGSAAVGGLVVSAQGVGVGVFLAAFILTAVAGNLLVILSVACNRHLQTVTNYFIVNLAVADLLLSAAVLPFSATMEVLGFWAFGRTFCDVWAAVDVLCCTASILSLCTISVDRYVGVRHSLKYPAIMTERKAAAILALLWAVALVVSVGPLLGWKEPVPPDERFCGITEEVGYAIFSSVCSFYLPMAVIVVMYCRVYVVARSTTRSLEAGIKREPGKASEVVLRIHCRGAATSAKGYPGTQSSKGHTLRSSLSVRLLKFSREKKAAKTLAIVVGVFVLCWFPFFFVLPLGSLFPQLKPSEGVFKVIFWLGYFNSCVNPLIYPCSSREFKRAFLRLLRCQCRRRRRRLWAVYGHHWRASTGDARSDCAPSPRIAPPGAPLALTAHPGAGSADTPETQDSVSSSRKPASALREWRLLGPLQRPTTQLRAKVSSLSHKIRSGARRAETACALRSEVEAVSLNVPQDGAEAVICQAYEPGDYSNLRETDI", "T7 sequence (P43140 whole entry)": "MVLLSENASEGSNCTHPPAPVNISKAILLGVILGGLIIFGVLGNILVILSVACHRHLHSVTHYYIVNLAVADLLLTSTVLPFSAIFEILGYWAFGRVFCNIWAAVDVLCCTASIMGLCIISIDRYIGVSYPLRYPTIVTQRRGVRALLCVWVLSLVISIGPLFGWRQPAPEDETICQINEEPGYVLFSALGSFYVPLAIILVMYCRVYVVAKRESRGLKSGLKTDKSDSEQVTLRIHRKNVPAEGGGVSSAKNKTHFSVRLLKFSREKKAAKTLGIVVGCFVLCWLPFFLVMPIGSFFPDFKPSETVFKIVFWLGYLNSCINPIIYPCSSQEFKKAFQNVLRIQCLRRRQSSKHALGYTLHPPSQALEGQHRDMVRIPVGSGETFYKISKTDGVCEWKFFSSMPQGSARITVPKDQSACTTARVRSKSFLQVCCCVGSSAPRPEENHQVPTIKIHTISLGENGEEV", "assay": "Displacement of [3H]prazosin from rat cerebral cortex adrenergic receptor alpha1 by liquid scintillation counting method"}, "[23]": {"molecular_target": "T1, 5-hydroxytryptamine receptor 1A", "assay": "Binding affinity to 5-HT1A receptor (unknown origin)"}}, "note": "Activity calls are given as the source filed them. The rule behind the calls is not given here.", "data": [{"smiles": "Cc1cc(OCCCN2CCN(c3ccccc3)CC2)ccc1Cl.Cl.Cl", "values": [{"measurement": "Ki", "setting": "[1]", "result": 20, "unit": "nM"}, {"measurement": "Ki", "setting": "[2]", "result": 76, "unit": "nM"}, {"measurement": "Ki", "setting": "[3]", "result": "> 5000", "unit": "nM"}, {"measurement": "Ki", "setting": "[4]", "result": 90, "unit": "nM"}, {"measurement": "Ki", "setting": "[5]", "result": 299, "unit": "nM"}, {"measurement": "Ki", "setting": "[6]", "result": 93, "unit": "nM"}, {"measurement": "Emax", "setting": "[7]", "result": 11, "unit": "%"}, {"measurement": "Emax", "setting": "[8]", "result": 6, "unit": "%"}, {"measurement": "Kb", "setting": "[9]", "result": 71.5, "unit": "nM"}, {"measurement": "IC50", "setting": "[10]", "result": 291, "unit": "nM"}, {"measurement": "IC50", "setting": "[11]", "result": 85800, "unit": "nM"}, {"measurement": "Emax", "setting": "[12]", "result": 11, "unit": "%"}, {"measurement": "Emax", "setting": "[13]", "result": 15, "unit": "%"}, {"measurement": "IC50", "setting": "[14]", "result": 5790, "unit": "nM"}, {"measurement": "Kb", "setting": "[14]", "result": 2460, "unit": "nM"}, {"measurement": "Emax", "setting": "[15]", "result": 48, "unit": "%"}, {"measurement": "EC50", "setting": "[16]", "result": 757, "unit": "nM"}, {"measurement": "Time", "setting": "[17]", "result": 189.1, "unit": "s"}, {"measurement": "Time", "setting": "[18]", "result": 188.9, "unit": "s"}, {"measurement": "Time", "setting": "[19]", "result": 172.1, "unit": "s"}, {"measurement": "Activity", "setting": "[20]", "result": "inactive"}, {"measurement": "Activity", "setting": "[21]", "result": "Non-Toxic"}]}, {"smiles": "COc1ccccc1N1CCN(CCCNc2cc(=O)n(C)c(=O)n2C)CC1", "values": [{"measurement": "Ki", "setting": "[22]", "result": 127.9, "unit": "nM"}, {"measurement": "Ki", "setting": "[23]", "result": 213, "unit": "nM"}]}]}
